Measurements published in PubChem BioAssay AID822 (SRMLSC, 2007).
pEC50: −log10 of the molar value. The source made the active and inactive calls.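 Rule for the calls: active = half-maximal effective dose for blocking growth of human endothelial cells at most 100 µM; inactive = the rest.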

System: HUVEC proliferation, viability ATP luminescence
Test: HUVEC proliferation inhibition, dose response, cell-based, ATP luminescence (AID 822);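 note: cells exposed to compound for 72 h before the ATP read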
How it was run: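 Material – HUVEC · Amount – 1250 HUVEC cells seeded per well · Medium – EBM plus 2% FBS · Dosing – dose series 0.039 to 20 µM, DMSO 0.2% · Times – 72 h exposure, 37 °C · Detection – ATP luminescence · Read-out basis – % viability and fitted EC50 · Format – collagen-coated plates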

Row | SMILES | pEC50 | EC50
1 | O=C(c1ccc(F)cc1)C(CN1CCOCC1)c1ccccc1 (centres undefined) | 5.29 | –
2 | CC1(c2ccccc2)CC(C)(C)N2C(=O)C3(C(C#N)=C(N)Oc4cc(O)ccc43)c3cccc1c32 (centres undefined) | 5.17 | –
3 | CCOC(=O)c1c(NC(=O)CSc2nc(C)cc(C)c2C#N)sc(C(C)=O)c1C | 5.31 | –
4 | COc1ccc(C(=O)C(CN2CCOCC2)c2ccccc2)cc1 (centres undefined) | 4.93 | –
5 | Cc1ccc(C(=O)Nc2ncc(Cc3ccccc3)s2)o1 | 6.15 | –
6 | c1ccc(-c2nccc(-c3ccc(-n4cnc5ccccc54)cc3)n2)cc1 | 4.83 | –
7 | Cc1ccc(-c2nnc(SCC(=O)Nc3ccccc3F)o2)cc1 | 4.72 | –
8 | COc1ccc(-c2nnc(NC(=O)c3ccc(S(=O)(=O)N4CCCc5ccccc54)cc3)o2)cc1 | 5.53 | –
9 | Oc1ccc(Nc2nc(-c3ccc4ccccc4c3)cs2)cc1 | 5.23 | –
10 | Nc1c(S(=O)(=O)c2ccccc2)c2nc3ccccc3nc2n1/N=C/c1cccc(O)c1 | 5.22 | –
11 | CC1=C(SCCC#N)S/C(=C2\SC(C)=C(SCCC#N)S2)S1 | 5.04 | –
12 | Cc1ccc2oc3c(c(=O)c2c1)C(c1cccc(Br)c1)N(Cc1ccco1)C3=O (centres undefined) | 4.70 | –
13 | COCCCn1[nH]c2c3c(ccc2c1=O)C(=O)c1ccccc1C3=O | 5.33 | –
14 | O=C(COc1ccc(Cl)cc1)Nc1ccccc1C(=O)NCc1ccco1 | 4.79 | –
15 | CCCCCCn1c(C)nc2c(c1=O)c1nc3ccccc3nc1n2/N=C/c1ccco1 | 4.84 | –
16 | Cc1nn(Cc2ccc(Cl)c(Cl)c2)c(C)c1NC(=O)c1cc(-c2ccc3c(c2)OCO3)on1 | 5.87 | –
17 | Nc1c(C(=O)NCc2ccc(F)cc2)c2nc3ccccc3nc2n1CCCN1CCOCC1 | 4.98 | –
18 | Cc1ccc2[nH]c3c(N4CCN(Cc5ccccc5)CC4)ncnc3c2c1 | 5.09 | –
19 | COC(=O)c1sccc1NC(=O)c1ccc2c(c1)OCO2 | 4.69 | –
20 | Cc1ccc2nc(NC(=O)CSc3ncnc4c3oc3ccccc34)sc2c1 | 5.24 | –
21 | Cc1cc2c(cc1C)CSC(c1c(O)ccc3ccccc13)SC2 | 5.24 | –
22 | COc1ccc(-c2cc(C(=O)Nc3cc(C)n(Cc4ccc(Cl)cc4)n3)no2)cc1OC | 5.02 | –
23 | COc1ccc2c(c1)c1nc3ccccc3nc1n2CC(=O)OC(C)C | 4.95 | –
24 | COc1cccc(C(=O)CSc2nnc(-c3cc(OC)cc(OC)c3)o2)c1 | 4.74 | –
25 | C/C(CC1CC2=C(CC1(C)C)C(C)(C)CCC2)=N\NC(N)=S (centres undefined) | 5.31 | –
26 | Cc1ccc(-c2csc3ncnc(Sc4nnc(CN5CCCCCC5=O)o4)c23)cc1 | 5.26 | –

Row | SMILES | pEC50 | EC50
27 | C=C(C)COc1ccc(-c2n[nH]c(C)c2-c2ccccc2OC)c(O)c1 | 4.88 | –
28 | CN(C)c1ccc(-c2nn3c(-c4ccc(Cl)cc4Cl)nnc3s2)cc1 | 4.83 | –
29 | CCC(=O)OCCNc1cc(Sc2nc3ccccc3s2)c2nonc2c1[N+](=O)[O-] | 4.84 | –
30 | Cc1cc(/C=N/n2cnnc2)c(C)n1-c1ccc(OCc2ccc(Cl)cc2Cl)cc1 | 5.36 | –
31 | COc1ccc(-c2ccc(C#N)c(SCC(=O)Nc3sc4c(c3C#N)CCC4)n2)cc1OC | 5.33 | –
32 | COC(=O)C1=C(O)/C(=C\c2ccc(CNC(=O)C(=O)Nc3ccc(C)cc3)o2)N=C1C | 4.71 | –
33 | CCOc1ccc(Nc2oc(-c3ccc(Cl)cc3)nc2C#N)cc1 | – | > 10 µM (inactive)
34 | Cc1cc(NC(=O)CSc2nc3c(sc4ccccc43)c(=O)n2CCCN2CCOCC2)n[nH]1 | 4.74 | –
35 | CCC(C)[C@@H](NC(=O)OC(C)(C)C)c1nnc(S(=O)(=O)Cc2cccc(C)c2)o1 (some centres undefined) | 4.71 | –
36 | O=C(Nc1nccs1)c1c(O)c2cccc3c2n(c1=O)CCC3 | 4.69 | –
37 | O=Cc1ccc(Sc2nnc(-c3ccccc3)o2)c([N+](=O)[O-])c1 | 4.94 | –
38 | Cc1cccc(-c2nc(CN3CCCC(C(=O)NC4CCCCCC4)C3)c(C)o2)c1 (centres undefined) | 4.97 | –
39 | COC(=O)C(CC(=O)c1ccc(Br)cc1)n1ccnc1 (centres undefined) | 5.03 | –
40 | c1ccc(-c2nc(N3CCCCCC3)c3ccccc3n2)nc1 | 5.81 | –
41 | N#C/C(=C/c1ccc(N2CCCCCC2)o1)c1ccc(Cl)cc1 | 4.74 | –
42 | Cc1cc(C)c2oc(-c3ccc(Cl)c(NC(=O)c4ccc(C#N)cc4F)c3)nc2c1 | 4.96 | –
43 | COc1cccc(-c2cc(C(=O)Nc3cc(C)n(Cc4ccc(Cl)cc4)n3)no2)c1 | 4.91 | –
44 | CC1CC(C)(C)CC2(C1)NC(=S)N(c1ccccc1)N2 (centres undefined) | 4.91 | –
45 | CC(=O)Nc1ccc(S(=O)(=O)NC2=C(N3CCN(Cc4ccccc4)CC3)C(=O)c3ccccc3C2=O)cc1 | 5.17 | –
46 | CCOC(=O)c1sc(NC(=O)CSc2nnnn2-c2ccc(C)cc2C)nc1C | 4.86 | –
47 | CCOC(=O)c1ccccc1Nc1cn(C(C)=O)c2ccccc12 | 4.93 | –
48 | CC(C)(C)c1nn(-c2ccccc2)c2[nH]c(=O)c(CNCc3ccc4c(c3)OCO4)cc12 | 5.09 | –
49 | CC1CCc2sc3nc(N4CCN(CCO)CC4)n4ncnc4c3c2C1 (centres undefined) | 4.71 | –
50 | COc1ccc(NC(=O)c2oc3ccccc3c2NC(=O)COc2ccccc2OC)c(OC)c1 | 5.55 | –
51 | COc1ccc(NC(=O)c2cc3n(n2)C(C(F)(F)F)CC(c2ccc(OC)cc2)N3)cc1 (centres undefined) | 5.00 | –
52 | Fc1ccc2c(Cl)c(-c3nnc(-c4cccs4)o3)sc2c1 | 5.09 | –

Row | SMILES | pEC50 | EC50
53 | Cc1cc(NC(c2cccnc2)c2ccc3cccnc3c2O)no1 (centres undefined) | 5.20 | –
54 | CCn1c(SCC(N)=O)nnc1-c1ccc2[nH]c(C)c(C)c2c1 | – | > 10 µM (inactive)
55 | COC(=O)NC(=C(Cl)Cl)S(=O)(=O)c1ccccc1 | 5.07 | –
56 | CC(C)(C)C1CC=C2C(C#N)=C(N)C(C#N)(C#N)C(c3cccs3)C2C1 (centres undefined) | 4.91 | –
57 | CCCCC(=O)O[C@H]1CC[C@H]2[C@@H]3CCc4cc(O)ccc4[C@H]3CC[C@]12C | 5.15 | –
58 | Brc1ccccc1OCCCn1cnc2ccccc21 | 4.88 | –
59 | Cn1c2ccccc2c(=O)c2c(=O)n(C3CCCCC3)c(-c3cccs3)nc21 | 5.08 | –
60 | C=CCn1c(SCC(=O)c2c(N)n(CCC)c(=O)n(C)c2=O)nc2sc(CC)cc2c1=O | 4.83 | –
61 | O=C1Nc2ccccc2/C1=C/C(=O)c1cccs1 | 5.12 | –
62 | O=C(CCC1COc2ccccc2O1)Nc1ccc(Cl)cn1 (centres undefined) | 4.76 | –
63 | CCCCC[n+]1ccn(C2=C([O-])c3ccccc3C(=O)/C2=N\S(=O)(=O)c2ccccc2)c1 | 5.21 | –
64 | N=c1c2c(ncn1CCN1CCOCC1)Oc1ccc3ccccc3c1C2c1ccccc1 (centres undefined) | 4.92 | –
65 | Cc1cccc(CS(=O)(=O)c2nnc([C@H](Cc3ccccc3)NC(=O)OC(C)(C)C)o2)c1 | 5.00 | –
66 | O=C(Nc1ccccc1)c1cccc(-c2nnc(-c3ccccc3)o2)c1 | 4.98 | –
67 | CCCCCCOC(=O)C(C#N)c1nc2ccccc2nc1N1CCN(CC)CC1 (centres undefined) | 5.09 | –
68 | Cc1ccc(S(=O)(=O)N2CCCN(S(=O)(=O)c3ccc(C(F)(F)F)cc3)CC2)cc1 | 5.15 | –
69 | Nc1c(C(=O)NCc2ccccc2)nnn1Cc1cccc(Cl)c1 | 4.86 | –
70 | COc1cccc(-c2nnc(Nc3nc4c(F)cccc4s3)o2)c1 | 5.07 | –
71 | CC(C)(C)OC(=O)N[C@@H](Cc1ccccc1)c1nnc(S(=O)(=O)Cc2cccc(F)c2)o1 | 4.84 | –
72 | Cc1ccc(C2(C(F)(F)F)N=C3Sc4cc(C)cc(C)c4N3C(=O)N2)cc1 (centres undefined) | 4.96 | –
73 | O=[N+]([O-])c1ccc(/C=N/Nc2nc(N3CCCC3)nc(N3CCCC3)n2)o1 | 4.79 | –
74 | CC1CCN(S(=O)(=O)c2ccc(NC(=O)Cn3nnc(-c4ccccc4F)n3)cc2)CC1 | 5.18 | –
75 | COc1ccc(CN=C(C)c2c(C(F)(F)F)[nH]n(-c3nc4ccccc4s3)c2=O)cc1 | 5.23 | –
76 | COc1ccc2cc3cc(C(=O)Nc4ccc5c(c4)OCCO5)oc3nc2c1 | 4.93 | –
77 | Cc1nn(CC(=O)Nc2ccc3c(c2)oc2ccccc23)c(=O)c2ccccc12 | 5.20 | –
78 | CCN(CCNC(=O)C1CCN(Cc2nc(-c3ccc(Cl)cc3)oc2C)CC1)c1ccccc1 | 5.23 | –

Row | SMILES | pEC50 | EC50
79 | Cc1ccc(-c2nc3cccnc3o2)cc1NC(=O)COc1ccc(C(C)(C)C)cc1 | 5.05 | –
80 | Cc1ccc(C(C)C)c(OCC(=O)Nc2ccc3c(c2)nc(CN2CCCC2)n3C)c1 | 4.84 | –
81 | O=C(N/N=C/c1ccco1)c1cc(-c2ccc3ccccc3c2)n[nH]1 | 5.03 | –
82 | CCCCS(=O)(=O)/C=C\C=C/S(=O)(=O)CCCC | 5.30 | –
83 | C=CCOC(=O)C1=C(C)NC(SCC(=O)Nc2nccs2)=C(C#N)C1c1cccs1 (centres undefined) | 5.21 | –
84 | Nc1nc(NC(=O)c2cccc(S(=O)(=O)N3CCCCCC3)c2)nc(-c2ccccc2)n1 | 4.89 | –
85 | O=C1CC(c2ccco2)Cc2nc(Nc3nc(-c4ccccc4)c4ccccc4n3)ncc21 (centres undefined) | 5.13 | –
86 | COc1ccc(CNC(=O)c2c(N)n(CCCN3CCOCC3)c3nc4ccccc4nc23)cc1 | 5.00 | –
87 | COc1ccc(OC)c(CCNC(=O)Cn2sc3nc(C)cc(C)c3c2=O)c1 | 4.92 | –
88 | COc1ccc(Cl)c(N2CCN(CCCNC(=O)Nc3ccc(C)cc3)CC2)c1 | 4.91 | –
89 | CC(C)COC(=O)c1ccc2c(c1O)C(=O)c1ccccc1C2=O | 5.51 | –
90 | COc1ccc(C(C[N+](=O)[O-])c2c(-c3ccccc3)cc3ccccn23)cc1 (centres undefined) | 4.96 | –
91 | CCN1CCN(c2ncc(C(=O)Nc3cc(Cl)c(OC)cc3OC)c3ccccc23)CC1 | 4.85 | –
92 | FC(F)C(F)(F)C(F)(F)C(F)(F)c1cc(-c2ccccc2)n[nH]1 | 5.08 | –
93 | Cc1ccc2c(C)ccc(O)c2n1 | 5.13 | –
94 | N/C(Cc1ccc(Cl)cc1)=N\OC(=O)c1ccc2ccccc2c1 | 5.01 | –
95 | O=C1C=C(c2ccc(Cl)cc2)C(=O)N1Nc1ccccc1 | 4.97 | –
96 | CCOC(=O)C1=C(Cc2ccc(F)cc2)C(=O)c2ccccc2C1=O | 4.87 | –
97 | COC(=O)c1ccc2c(=O)n(Cc3ccco3)c(SCC(=O)Nc3ccccc3Cl)nc2c1 | 5.31 | –
98 | CC1=C(C(=O)OC2CCCCCCC2)C(c2cc3c(cc2Br)OCO3)CC(=O)N1 (centres undefined) | 5.16 | –
99 | CCOC(=O)c1c(C)[nH]c(C(=O)OC/C(O)=C(\C#N)c2nc3ccccc3[nH]2)c1C | 4.94 | –
100 | COc1cc2nc(NCCCN3CCN(C)CC3)n3nc(-c4ccccc4)nc3c2cc1OC | 4.98 | –
101 | CC(=O)Nc1ccc(NC2=Nc3ccccc3N3C2=Nc2c(c(C)nn2-c2ccccc2)C3c2ccccc2)cc1 (centres undefined) | 4.80 | –
102 | Cc1ccc(S(=O)(=O)c2c(C)nn(C(C)(C)C)c2OC(=O)c2ccc(Br)o2)cc1 | 5.34 | –
103 | Cn1c(=O)c2c(nc(Oc3ccc4c(c3)OCO4)n2Cc2ccc(Cl)cc2)n(C)c1=O | 5.27 | –
104 | N#C/C(=C/c1ccc(N2CCCCCC2)o1)c1ccc(F)cc1 | 4.90 | –
